Measured values as given in ChEMBL document CHEMBL1132580, “Syntheses and biological activities of rebeccamycin analogues. Introduction of a halogenoacetyl substituent” (J Med Chem, 1999).
pIC50: −log10 of the molar value. ≈ marks a conversion by molar mass, not a printed value. Calls of active or inactive are those of the source. No cut-off for these calls is given here.

Experiments:
P388 [1] = test: Cytotoxicity against P388/CPT5 leukemia cells.; type: functional, cell-based; details: Mus musculus
Procedure, shortened: (§1)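 Murine P388 (camptothecin-sensitive) and P388/CPT5 (camptothecin-resistant, mutant top1) leukemia cells were exposed to a range of drug concentrations for 96 h at 37 °C. Viability was read by neutral red staining. IC50 is the concentration inhibiting growth by 50%.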

Bacillus cereus [2] = test: Minimum inhibitory concentration against gram-positive Bacillus cereus; type: functional
Procedure, shortened: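 Broth dilution in Mueller–Hinton broth pH 7.4 against B. cereus ATCC 14579. Compounds were diluted in DMSO across 12 tubes spanning 100 to 0.05 μg/mL. Read after 24 h at 27 °C.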

Protein kinase C (PKC) [3] = test: (§2) Inhibition of protein kinase C (PKC); type: protein assay
Procedure, shortened: (§3)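 PKC-α activity was assayed with protamine sulfate as substrate. IC50 values were determined.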

Bacillus cereus [4] = test: Antimicrobial activity against gram-positive Bacillus cereusATCC 14579 was determined by antibiogram test.++ means growth inhibition zone was 8-9 mm.; type: functional, organism-based; details: ATCC 14579
Procedure, shortened: (§4)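 Paper-disk diffusion (6 mm disks, 300 μg drug per disk from DMSO solution) on Mueller-Hinton agar against B. cereus ATCC 14579. Inhibition zones were scored after 24 h at 27 °C.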

Nucleic Acid = test: Variation in melting temperature (delta Tm) of helix-to-coil transition of DNA was reported.; type: nucleic-acid assay
Procedure, shortened: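 A260 was followed over 20–100 °C at 1 °C/min using 20 μM calf thymus DNA with or without drug (10 μM) in BPE buffer pH 7.1 (6 mM Na2HPO4, 2 mM NaH2PO4, 1 mM EDTA). Tm was taken as the midpoint of the hyperchromic transition from the first-derivative plot.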

[5] = Resistance Index (RI) refers to the ratio of the [IC50 (P388/CPT5)] / IC50 P388.; type: functional
Procedure, shortened: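 Ratio of IC50 in P388/CPT5 cells to IC50 in P388 cells. Both IC50 values came from 96 h drug exposure at 37 °C with neutral red viability readout.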

Streptomyces chartreusis [6] = test: Antimicrobial activity against gram-positive […] chartreusis NRRL 11407 was determined by antibiogram test.++ means growth inhibition zone was 8-9 mm.; type: functional, organism-based
[7] = Selectivity Index (SI) refers to the ratio of the anti HIV activities CC50/IC50 in HIV-1 Lai infected CEM-SS cells.; type: functional
Procedure, shortened: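 SI = CC50/IC50. CC50 came from MTT viability (OD 540 nm) of uninfected CEM-SS cells. IC50 came from reverse transcriptase activity of virus released after 5 days from HIV-1 Lai–infected CEM-SS cells. Both values were taken from median effect plots.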

CEM-SS [8] = test: Anti-HIV-1 activity in CEM-SS cells was measured by the quantification of the reverse transcriptase activity, associated with the virus particles released from HIV-1 infected cells in the culture medium.; type: functional, cell-based; details: Homo sapiens
Procedure, shortened: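 CEM-SS cells in RPMI 1640 with 10% FBS at 37 °C, 5% CO2 were infected with HIV-1 Lai (100 TCID50). After 30 min adsorption the cells were washed and resuspended at 10⁵ cells/mL with a range of compound concentrations. Virus production was measured as reverse transcriptase activity after 5 days. IC50 was taken from a median effect plot of dose–effect data.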

Bacillus cereus [9] = test: Antimicrobial activity against gram-positive Bacillus cereusATCC 14579 was determined by antibiogram test.+/- means growth inhibition zone was 6-7 mm.; type: functional, organism-based; details: ATCC 14579; procedure, shortened: as §4
[10] = test system: DNA topoisomerase 1 (Bos taurus); test: Minimum inhibitory concentration against DNA topoisomerase I
P388 [11] = test: Cytotoxicity against P388 leukemia cells; type: functional, cell-based; details: Mus musculus; procedure, shortened: as §1
CEM-SS [12] = test: Cytotoxicity against uninfected CEM-SS cells; details: Homo sapiens
Streptomyces chartreusis [13] = test: Antimicrobial activity against gram-positive […] chartreusis NRRL 11407 was determined by antibiogram test.+++ means growth inhibition zone was 10-12 mm.; type: functional, organism-based
CEM-SS [14] = test: Cytotoxicity against HIV-1 Lai infected CEM-SS cells; type: functional; details: Homo sapiens, in the assay text read “uninfected CEM-SS cells” for “HIV-1 Lai infected CEM-SS cells”
Procedure, shortened: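 Uninfected CEM-SS cells were incubated in parallel with a range of compound concentrations. Viability was read by MTT reduction to formazan (OD 540 nm). CC50 is the concentration reducing viability by 50%, derived with the median-effect program.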

Bacillus cereus [15] = test: Antimicrobial activity against gram-positive Bacillus cereusATCC 14579 was determined by antibiogram test.+ means growth inhibition zone was 7-8 mm.; type: functional, organism-based; details: ATCC 14579; procedure, shortened: as §4
Protein kinase C (PKC) [16] = test: as §2; type: functional; procedure, shortened: as §3

Row | MIC (Bacillus cereus [2]) | IC50 (Protein kinase C (PKC) [3]) | DeltaTm (Nucleic Acid) | pIC50 (CEM-SS [8]) | MIC [10] | IC50 (Protein kinase C (PKC) [16]) | Compound | pIC50 (P388 [1]) | Antimicrobial activity (Bacillus cereus [4]) | Resistance index [5] | Antimicrobial activity (Streptomyces chartreusis [6]) | Selectivity index [7] | Antimicrobial activity (Bacillus cereus [9]) | pIC50 (P388 [11]) | CC50 (CEM-SS [12]) | Antimicrobial activity (Streptomyces chartreusis [13]) | CC50 (CEM-SS [14]) | Antimicrobial activity (Bacillus cereus [15])
1 | 10.9 µM (≈ 6.22 µg/mL) | > 175 µM | 0 |  |  |  | CO[C@H]1[C@H](O)[C@@H](O)[C@H](n2c3c(Cl)cccc3c3c4c(c5c6cccc(Cl)c6[nH]c5c32)C(=O)NC4=O)O[C@@H]1CO [REBECCAMYCIN] | 4.98 | Active | 8.6 | Partially active | 2 |  |  |  |  |  | 
2 | > 72 µM | 101 µM | 0.5 | 6.48 | 1450 nM (≈ 1 µg/mL) |  | COC1C(COC(=O)CBr)OC(n2c3c(Cl)cccc3c3c4c(c5c6cccc(Cl)c6[nH]c5c32)C(=O)NC4=O)C(O)C1O (stereo not given) | 5.37 |  | 10 |  | 4.4 | inactive | 6.37 | 1450 nM |  |  | 
3 | 46 µM (≈ 25 µg/mL) |  |  |  | 18000 nM (≈ 9.78 µg/mL) |  | COC1C(CO)OC(n2c3ccccc3c3c4c(c5c6ccccc6[nH]c5c32)C(=O)NC4=O)C(OC(C)=O)C1O (stereo not given) | 5.34 |  | 8.3 |  |  | +/- | 6.26 |  | growth inhibition zone was 10-12 mm |  | 
4 | > 100 µM | > 142 µM | 4.1 |  |  |  | CO[C@H]1[C@H](O)[C@@H](O)[C@H](n2c3ccccc3c3c4c(c5c6ccccc6[nH]c5c32)C(=O)NC4=O)O[C@@H]1CO | < 4.70 |  | > 28 |  | 5.6 |  |  |  |  | 900 nM | 
5 | 5.02 µM (≈ 3.12 µg/mL) | > 161 µM | 3.2 | 6.82 | 1610 nM (≈ 1 µg/mL) |  | COC1C(CO)OC(n2c3ccccc3c3c4c(c5c6ccccc6[nH]c5c32)C(=O)NC4=O)C(O)C1OC(=O)CBr (stereo not given) | 5.49 | Active | 20 | Partially active | 2.9 |  | 6.80 |  |  | 440 nM | 
6 | 1.81 µM (≈ 1.25 µg/mL) | 24 µM | 0.5 | 6.01 | > 14000 nM |  | COC1C(CO)OC(n2c3c(Cl)cccc3c3c4c(c5c6cccc(Cl)c6[nH]c5c32)C(=O)NC4=O)C(OC(=O)CBr)C1O (stereo not given) | 6.03 | Active | 2.5 |  | 2.3 |  | 6.59 |  |  | 2300 nM | 
7 | 4.72 µM (≈ 3.12 µg/mL) | > 151 µM | 1.2 | 6.35 | 1140 nM (≈ 0.753 µg/mL) |  | COC1C(CO)OC(n2c3c(Cl)cccc3c3c4c(c5c6cccc(Cl)c6[nH]c5c32)C(=O)N(CC(=O)CCl)C4=O)C(O)C1O (stereo not given) | 5.46 |  | 15 |  | 2.7 |  | 6.62 | 1200 nM | Active |  | Partially active
8 | 5.02 µM (≈ 3.12 µg/mL) | > 162 µM | 3.7 | 6.92 | 1590 nM (≈ 0.99 µg/mL) |  | COC1C(CO)OC(n2c3ccccc3c3c4c(c5c6ccccc6[nH]c5c32)C(=O)NC4=O)C(OC(=O)CBr)C1O (stereo not given) | 5.30 | Active | 10.4 | Partially active | 3.8 |  | 6.32 |  |  | 460 nM | 
9 | > 72 µM | > 144 µM | 0 | 6.30 | 1440 nM (≈ 1 µg/mL) |  | COC1C(CO)OC(n2c3ccccc3c3c4c(c5c6ccccc6[nH]c5c32)C(=O)N(CCCCOC(=O)CBr)C4=O)C(O)C1O (stereo not given) | < 4.84 |  | > 7.4 |  | 1.1 | inactive | 5.71 |  |  | 570 nM | 
10 | > 81 µM |  | 0.5 | 5.85 | > 16000 nM | > 163 µM | COC1C(CO)OC(n2c3c(Cl)cccc3c3c4c(c5c6cccc(Cl)c6[nH]c5c32)C(=O)NC4=O)C(OC(C)=O)C1O (stereo not given) | 5.48 |  | 6.7 |  |  |  | 6.32 | 1200 nM |  |  | 
